The labels stand for the following.
B1: tRNA (parent)
chain: GUUCCGUUGGCGUAAUGGUAACGCGUCUCCCUCCUAAGGAGAAGACUGCGGGUUCGAGUCCCGUACGGAACG

This sample holds only a part of the variants without activity.

Variants of B1 are the subject of this data set. The data set is described as follows: yeast fitness relative to wild type (ratio to wild type); higher = fitter; tRNA-Arg(CCU), competitive growth, 37 C, YPD. In a few lines:
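Start and end populations of a pooled competition were compared by 100-nucleotide paired-end sequencing of gene amplicons. The Saccharomyces cerevisiae strains carried tRNA-Arg(CCU) gene variants at the native genomic locus, synthesised with a 3% per-site mutation rate at 69 sites, and competed in YPD at 37°C for 24 hours in six parallel replicates. Darwinian fitness relative to wild type was based on the change in genotype frequencies. Genotypes required ≥ 100 starting reads, and estimates < 0.5 were set to 0.5.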
With C22A G39C A43U U53C U54A, the yeast fitness was no more than 0.5.
Then G23U U32A U53A C55G, with no more than 0.5.
Then C22U C30U C33U A45C C66U, with no more than 0.5.
For C22U C31G G38A U47A, the yeast fitness was no more than 0.5.
In the case of C22G C27G C31G it was 0.571; in that of G23A C29U C60U A65U, no more than 0.5; in that of G23C C29G G67U A69C, no more than 0.5.
On to C24A A57U, for which the yeast fitness worked out at 0.681.
In the case of C22G G39A G67C, the yeast fitness is 0.526.
In the case of G23C A37G A69C it was 0.548.
Then G23C G38A, with 0.696; and C22G U28A A40U A57U, with 0.657; and C22U C24U G51C, with no more than 0.5.
In the case of G23C C33U A57U G67A, the yeast fitness is 0.512.
In the case of C22G U28C C29A A42C, the yeast fitness is no more than 0.5.
In the case of C22G C30G C33G A37U C61G it was 0.683; in that of C24A A42C U64C, no more than 0.5; in that of C22A G41A C46U C66U, 0.716.
In the case of C22A C60A it was 0.659; in that of C22G G50A, 0.837; in that of G23A A40G A45C, no more than 0.5.
Then C22G G41A A43C G51C C66U G67U, with no more than 0.5.
Regarding G23C G51C, the yeast fitness is no more than 0.5.
Regarding G23A C34A, the yeast fitness is 0.523.
Then C22U U26C, with 0.667.
Then C22G U32C G67A, with 0.564; and C22A G50C A65G, with no more than 0.5.
In the case of C22U G51A it was 0.804; in that of C22G C29G C46U G63A A70U, no more than 0.5.
Consider G23C C30A U64C, for which the yeast fitness was no more than 0.5.
Then C22U C46G C49A C60A A70C, with no more than 0.5; and C22G C29G G68C, with no more than 0.5; and C22U A45G, with 0.747.
Then C22U A40G A43U C46G C49G A70G, with no more than 0.5; and C24A A42C G67C A70U, with no more than 0.5; and G23U C24G C27U, with no more than 0.5.
In the case of G23A C33G U47A G68A it was 0.539; in that of C22U A43C C46A, 0.626.
For C22U G52C G68A, the yeast fitness was no more than 0.5.
Then G23C G41A A45C A65C, with 0.583; and G23U A57U, with 0.614.
In the case of C22G U47G C66U A69C it was no more than 0.5; in that of C22A G25A A69C, 0.784.
In the case of C24A A42C, the yeast fitness worked out at 0.713.
In the case of G23A C31A A69C it was no more than 0.5; in that of G23A C24G A40U A65U, no more than 0.5; in that of C22A C61A, 0.611.
In the case of G23A C31G G52A it was no more than 0.5; in that of C22U U28G A45G G67U, no more than 0.5.
On to C24A A70U, for which the yeast fitness turned out to be 0.596.
As to C22U G63A, the yeast fitness worked out at 0.81.
In the case of C22G C24A G38A it was 0.544; in that of G23C G50A, 0.726.
Take C22U U59A C61G: the yeast fitness amounted to 0.547.
In the case of G23C C29G A43U G50A A65C it was 0.542; in that of C22G U35C A57C, 0.61; in that of G23C A42U, 0.65.
In the case of C22G U64G it was 0.8.
In the case of G23A C46U A65C it was 0.54; in that of C22G C27G C31G C49A G52A, no more than 0.5.
In the case of C24A A40G C66U, the yeast fitness was no more than 0.5.
In the case of C22G U26A C29G A70U it was 0.591; in that of G23C U32A C61U, no more than 0.5; in that of C22U G48A A69C, 0.741.
Consider C22G U32C U54A A65G, for which the yeast fitness is no more than 0.5.
Then C22U A42U G44U G63A, with 0.608; and G23C G68A, with 0.719.
In the case of G23C G68U it was 0.64; in that of C22A U28C G67A, 0.538.
In the case of C22A C33G A43C, the yeast fitness worked out at 0.55.
Then C22G C27G C31G C49U C61G A69U, with 0.534; and G23A A42U C61A, with no more than 0.5.
Then C22U U28G U32A, with no more than 0.5; and C22G C34A G67U, with no more than 0.5; and C22G A45C C61U A65G, with no more than 0.5.
Then C22G C27G U59C C62U G68U, with 0.529; and G23A A40G G41A A45U G51C, with no more than 0.5.
As for C22G C31U U64C, the yeast fitness came to 0.748.
For the variant C22A G41C A65C, the yeast fitness is no more than 0.5.
As to G23C G39C G50A G68C, the yeast fitness is no more than 0.5.
Then C22G G25C A37G, with no more than 0.5.
For the variant G23A U54A G67A, the yeast fitness is no more than 0.5.
Then G23A A43U C62U, with 0.751; and C22G A45U, with 0.712.
Then G23C C31G C60A A70U, with 0.554; and C22G C34U A43C A69U, with no more than 0.5; and G23A A36U G39C G68A, with no more than 0.5.
In the case of C22G A42G C60A it was no more than 0.5.
C22G C55U: the yeast fitness amounted to 0.739.
In the case of C22G C34A A42G C66A it was no more than 0.5.
Then C22G G23C A42U C62A, with no more than 0.5; and C22G A37G A45C G51U, with no more than 0.5; and C22G A45C G52C A57U, with 0.549.
In the case of G23A U59A it was 0.791.
For the variant C22U C62G A69U, the yeast fitness came to 0.586.
Take C22G C49G C66A: the yeast fitness was no more than 0.5.
Then C22U A42U C49G, with no more than 0.5; and C22G C31G C49U, with 0.605.
C22G C31A A43G A69U: the yeast fitness was no more than 0.5.
For the variant C22U C34A G56C A57U, the yeast fitness is no more than 0.5.
In the case of C22G C24U A43C A70U it was no more than 0.5; in that of G23A U26A G50C U53C, no more than 0.5; in that of C22U C34U G39A G44A G58C A65C, no more than 0.5.
In the case of G23A G51A C61A C66A it was 0.545; in that of C22U A40U U47C, 0.544.
For C22U U32C, the yeast fitness was found to be 0.902.
Then C22G C27G U59C C61U C62U G68U, with no more than 0.5; and C22G G41A G48C G68C, with no more than 0.5.
Then C22A G25A U64A, with 0.629; and G23C G41C C49U, with no more than 0.5.
In the case of C22U C31G U64A C66A it was no more than 0.5; in that of C22G C31G C66U, 0.64.
For C22U C30U A37G, the yeast fitness came to 0.526.
Then G23C C29U C49A C61U, with no more than 0.5; and C22U C31U A45U C55U A70U, with no more than 0.5.
C22U A36C A69C: the yeast fitness was no more than 0.5.
Then C22U A65G G68C, with 0.534.
In the case of C22G C34A G58A C66A it was no more than 0.5; in that of C22G U32A, 0.71.
Then C22A U32C C66U, with 0.503; and C22G C24A C27U U59A, with no more than 0.5; and C24A A42G G63A, with no more than 0.5.
In the case of C22U C29G A36U G41C A45C C49U U54C C61U, the yeast fitness was no more than 0.5.
Then C22U C61U, with 0.72.
In the case of C22G A36C G68C it was no more than 0.5; in that of C22U C30G C61U A65C C66U, no more than 0.5; in that of C22G G23C C27A U28C C60A, no more than 0.5.
Then C22G C30G C55A, with no more than 0.5.
Take G23A C29G U32G C34G A36G C62U: the yeast fitness is no more than 0.5.
Then C22U C60G, with 0.688; and C22G C49U C62G, with 0.558; and C22G G25C U26C C27G A40G, with no more than 0.5.
In the case of C22U C30U A57G it was no more than 0.5.
Then C22G G68A, with 0.813; and C22U C30G A36U C46G, with no more than 0.5; and C22G C34U, with 0.696.
In the case of C22G C29A, the yeast fitness was determined as 0.662.
In the case of G23A C55U A57C G58A it was no more than 0.5; in that of C22U A45U C62U, 0.671; in that of C22G C24A G38A G67A, 0.531.
In the case of C22G G58A it was 1.07; in that of G23C C55G, no more than 0.5.
Then C24A A45G A57U C62U, with no more than 0.5; and C22A U35A G58A, with no more than 0.5.
Regarding G23C C49A U59C A69G, the yeast fitness is no more than 0.5.
Consider C22U A42C A57C, for which the yeast fitness is no more than 0.5.
Regarding G23A C27G C55G, the yeast fitness was no more than 0.5.
G23U C49G A70U: the yeast fitness is no more than 0.5.
In the case of G23A C31U A57U it was no more than 0.5; in that of C22U G25A U26G C62U A65U, 0.51.
C22G C49G C62G: the yeast fitness was no more than 0.5.
In the case of C22U U26A G67C it was no more than 0.5; in that of C22U C46U G50C C55U A57U C62G A70U, no more than 0.5.
In the case of G23A C30U U35C C62A it was no more than 0.5; in that of G23C C34U U47A G58C G67U, 0.533.
Then C22G G25C U35C A37G A65U, with no more than 0.5.
Take C22U C24U C27U C31U C62U: the yeast fitness was no more than 0.5.
For C22G A43G C55U U64G, the yeast fitness was no more than 0.5.
Then C22U A36G G51C A65C, with 0.6; and G23C A42G A69G A70C, with no more than 0.5; and C22G C27G C31G C61G A69U, with 0.62.
In the case of G23C A36G it was 0.625; in that of G23C A36C, no more than 0.5; in that of C22U G52C, 0.537.
On to G23A C49A U59C C62U A65U A70C, for which the yeast fitness came to 0.524.
Then C22U U54A C55U, with 0.776; and G23A G39C, with 0.752.

These data come from the RNAGym collection of RNA variant scans (doi:10.1126/science.aae0568).
